Reference: ChEMBL document CHEMBL1134684, “Phenoxypropoxybiguanides, prodrugs of DHFR-inhibiting diaminotriazine antimalarials” (J Med Chem, 2001)
≈ marks a conversion by molar mass, not a printed value.

Key:
Mus musculus [1] = species on record: Mus musculus; assay: Dose needed to increase the 100% survival of treated animals (mouse), to twice the number of days; type: ADME, organism-based; settings: in vivo
[2] = In vivo antimalarial activity against Plasmodium berghei in mice (Mus musculus) after 6 days; type: functional; settings: 144 h
Outline: (§1)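 Male or female CD-1 mice (4-5 weeks, 20-25 g) infected ip on day 0 with 5 × 10⁴ P. berghei KBG-173 parasitized erythrocytes. Oral doses in 0.5% hydroxyethylcellulose/0.1% Tween-80, given bid 6 h apart on days 3, 4 and 5, computed as free base. Giemsa-stained tail-blood smears on day 6 give % infected RBC. ED90 is the dose reducing parasitemia to 10% of untreated infected controls.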

Mus musculus [3] = species on record: Mus musculus; assay: Dose required for 100%, 31 day survival of Plasmodium berghei inoculated mice (Mus musculus).; type: ADME, organism-based; settings: in vivo, 744 h
Outline: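 Same mouse P. berghei KBG-173 model, with ip infection on day 0 and oral bid treatment on days 3, 4 and 5. The experiment runs 31 days. The complete survival dose is the dose at which all animals are alive on day 31.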

Plasmodium falciparum [4] = assay: In vitro antimalarial activity against Plasmodium falciparum K1; type: functional
Outline: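 K1 parasites synchronized with 5% sorbitol. Drugs in methanol or DMSO, 2-fold serially diluted. Cultures at 2% hematocrit and 0.5% parasitemia (>95% rings) in 10% human serum under 5% O₂/5% CO₂/90% N₂ at 37.5 °C for 24-30 h. Romanowsky-stained thick films scored. MIC is the lowest concentration preventing >90% maturation to normal schizonts.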

Plasmodium falciparum [5] = assay: In vitro antimalarial activity against Plasmodium falciparum W2; type: functional, organism-based
Outline: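 Chloroquine-, quinine-, sulfadoxine- and pyrimethamine-resistant Indochina W-2 clone tested in a semiautomated microdilution assay. Graded drug concentrations incubated 66 h in medium with physiological folic acid. Read-out is inhibition of radiolabeled hypoxanthine incorporation.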

Mus musculus [6] = species on record: Mus musculus; assay: Dose required by the animals(mouse) to survive after 31 days; type: ADME, organism-based; settings: in vivo, 744 h
Outline: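 P. berghei KBG-173 in male or female CD-1 mice (4-5 weeks, 20-25 g), infected ip on day 0 with 5 × 10⁴ parasitized erythrocytes. Oral doses in 0.5% hydroxyethylcellulose/0.1% Tween-80 (10 mL/kg, free base), bid 6 h apart on days 3-5. Experiment run 31 days; complete survival dose = dose at which all animals survive to day 31.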

Mus musculus [7] = assay: Compound was tested in vivo for antimalarial activity against Plasmodium berghei in mice (Mus musculus) after 6 days of administration (ED90 is the dose necessary to reduce the percentage of infected cells to 10% of the level found in the infected untreated controls); type: functional; settings: 144 h; outline: as §1

SMILES	ED (Mus musculus [1])	ED90 [2]	Dose (Mus musculus [3])	IC90 (Plasmodium falciparum [4])	IC50 (Plasmodium falciparum [5])	other results
CC(C)/N=C(N)/N=C(\N)NOCCCOc1cccc2ccccc12.Cl	185 mg/kg	> 256 mg/kg	495 mg/kg	–	–	–
CC(C)/N=C(N)/N=C(\N)NOCCCSc1ccc(F)cc1.Cl	109 mg/kg	70 mg/kg	183 mg/kg	–	–	–
Cc1ccc(SCCCON/C(N)=N/C(N)=N/C(C)C)cc1.Cl	117 mg/kg	92 mg/kg	265 mg/kg	–	–	–
Cc1cc(C)c(C)c(OCCCON/C(N)=N/C(N)=N/C(C)C)c1.Cl	> 128 mg/kg	< 128 mg/kg	–	–	–	–
CC(C)/N=C(N)/N=C(\N)NOCCCOc1cc(F)cc(F)c1F.Cl	107 mg/kg	74 mg/kg	180 mg/kg	–	–	–
CC(C)/N=C(N)/N=C(\N)NOCCCOc1cc(F)c(F)cc1F.Cl	71 mg/kg	18 mg/kg	128 mg/kg	–	–	–
CC(C)/N=C(N)/N=C(\N)NOCCCOc1ccc2ccccc2c1.Cl	< 128 mg/kg	< 128 mg/kg	–	–	–	–
Cc1ccc(OCCCON/C(N)=N/C(N)=N/C(C)C)cc1C.Cl	> 128 mg/kg	> 128 mg/kg	–	–	–	–
Cc1cc(OCCCON/C(N)=N/C(N)=N/C(C)C)ccc1C(C)C.Cl	128 mg/kg	< 128 mg/kg	–	–	–	–
Cc1ccc(OCCCON/C(N)=N/C(N)=N/C(C)C)c(C)c1.Cl	170 mg/kg	120 mg/kg	235 mg/kg	–	–	–
CC1(C)N=C(N)N=C(N)N1OCCCOc1cccc(C(F)(F)F)c1.Cl	–	–	–	2.5 ng/mL	0.0299 ng/mL	–
Cc1cccc(OCCCON2C(N)=NC(N)=NC2(C)C)c1.Cl	–	–	–	0.37 ng/mL	0.0416 ng/mL	–
CC1(C)N=C(N)N=C(N)N1OCCCOc1ccc(Br)cc1.Cl	–	–	–	0.4 ng/mL	–	–
CC1(C)N=C(N)N=C(N)N1OCCCOc1ccc(F)cc1.Cl	–	–	–	0.63 ng/mL	–	–
CC1(C)N=C(N)N=C(N)N1OCCCSc1ccc(F)cc1.Cl	–	–	–	1.25 ng/mL	0.0222 ng/mL	–
COc1ccc(OCCCON2C(N)=NC(N)=NC2(C)C)cc1.Cl	–	–	–	0.32 ng/mL	0.0342 ng/mL	–
CC1(C)N=C(N)N=C(N)N1OCCCOc1cc(F)cc(F)c1F.Cl	–	–	–	0.63 ng/mL	0.0301 ng/mL	–
CC1(C)N=C(N)N=C(N)N1OCCCOc1cc(F)c(F)cc1F.Cl	–	–	–	0.94 ng/mL	0.032 ng/mL	–
Cc1cc(OCCCON2C(N)=NC(N)=NC2(C)C)ccc1C(C)C.Cl	–	–	–	11.7 ng/mL	0.0719 ng/mL	–
COc1cc(OCCCON2C(N)=NC(N)=NC2(C)C)cc(OC)c1OC.Cl	–	–	–	1.25 ng/mL	0.211 ng/mL	–
CCc1ccc(OCCCO/N=C(N)/N=C(\N)NC(C)C)cc1.Cl	158 mg/kg	96 mg/kg	505 mg/kg	–	–	–
CC1(C)N=C(N)N=C(N)N1OCCCOc1ccc([N+](=O)[O-])cc1.Cl	–	–	–	0.32 ng/mL	0.0299 ng/mL	–
CC(C)/N=C(N)/N=C(\N)NOCCCOc1cccc(C(F)(F)F)c1.Cl	73 mg/kg	27 mg/kg	140 mg/kg	–	–	–
Cc1cccc(OCCCON/C(N)=N/C(N)=N/C(C)C)c1.Cl	> 128 mg/kg	> 128 mg/kg	–	–	–	–
COc1ccc(OCCCO/N=C(N)/N=C(\N)NC(C)C)cc1.Cl	> 128 mg/kg	> 128 mg/kg	–	–	–	–
Cc1ccc(OCCCON/C(N)=N/C(N)=N/C(C)C)cc1.Cl	265 mg/kg	113 mg/kg	445 mg/kg	–	–	–
CC(C)/N=C(N)/N=C(\N)NOCCCOc1ccc(C(C)(C)C)cc1.Cl	460 mg/kg	> 128 mg/kg	1480 mg/kg	–	–	–
CC(C)/N=C(N)/N=C(\N)NOCCCOc1ccc(F)cc1F.Cl	> 128 mg/kg	> 128 mg/kg	–	–	–	–

SMILES	ED (Mus musculus [1])	ED90 [2]	Dose (Mus musculus [3])	IC90 (Plasmodium falciparum [4])	IC50 (Plasmodium falciparum [5])	other results
CC(C)/N=C(N)/N=C(\N)NOCCCOc1ccc(F)c(F)c1.Cl	27 mg/kg	< 16 mg/kg	77 mg/kg	–	–	–
CC(C)/N=C(N)/N=C(\N)NOCCCOc1ccccc1.Cl	165 mg/kg	124 mg/kg	540 mg/kg	–	–	–
CC1(C)N=C(N)N=C(N)N1OCCCOc1ccc2ccccc2c1.Cl	–	–	–	1.56 ng/mL	0.0333 ng/mL	–
CC1(C)N=C(N)N=C(N)N1OCCCOc1ccc(F)c(F)c1.Cl	–	–	–	0.38 ng/mL	0.0332 ng/mL	–
CC1(C)N=C(N)N=C(N)N1OCCCOc1ccc(F)cc1F.Cl	–	–	–	0.42 ng/mL	0.0285 ng/mL	–
CC1(C)N=C(N)N=C(N)N1OCCc1cccc(C(F)(F)F)c1.Cl	–	–	–	40 ng/mL	0.184 ng/mL	–
CC(C)/N=C(N)/N=C(\N)NOCc1ccc(Cl)c(Cl)c1	22 mg/kg	< 8 mg/kg	32 mg/kg	–	–	–
N=C(NOCCCOc1cc(Cl)c(Cl)cc1Cl)NC(=N)NC1CCCCC1	275 mg/kg	> 256 mg/kg	470 mg/kg	–	–	–
CC(C)/N=C(N)/N=C(\N)NOCCCSc1cc(Cl)ccc1Cl	> 128 mg/kg	< 128 mg/kg	–	–	–	–
CC1(C)N=C(N)N=C(N)N1OCCCSc1ccc(Cl)cc1	–	–	–	2.08 ng/mL (≈ 6.08 nM)	0.0288 ng/mL (≈ 0.0842 nM)	–
CC(C)/N=C(N)/N=C(\N)NOCCCOc1ccc(F)cc1	30 mg/kg	< 16 mg/kg	90 mg/kg	–	–	–
CC(C)/N=C(N)/N=C(\N)NOCCCOc1ccc(Br)cc1	64 mg/kg	< 32 mg/kg	135 mg/kg	–	–	–
CC(C)/N=C(N)/N=C(\N)NOCCCSc1ccc(Cl)cc1	112 mg/kg	73 mg/kg	182 mg/kg	–	–	–
CC(C)/N=C(N)/N=C(\N)NOCCCOc1ccc(Cl)cc1Cl	28 mg/kg	17 mg/kg	64 mg/kg	–	–	–
CC(C)NC(=N)NC(=N)NOCCCOc1ccc(Cl)cc1	26 mg/kg	< 16 mg/kg	79 mg/kg	–	–	–
CC(C)NC(=N)NC(=N)NOCCCOc1cc(Cl)c(Cl)cc1Cl	30 mg/kg	< 16 mg/kg	76 mg/kg	–	–	–
CC1(C)N=C(N)N=C(N)N1OCCOc1cc(Cl)c(Cl)cc1Cl	–	–	–	40 ng/mL (≈ 105 nM)	0.278 ng/mL (≈ 0.73 nM)	–
CC1(C)N=C(N)N=C(N)N1OCCCSc1cc(Cl)ccc1Cl	–	–	–	2.08 ng/mL (≈ 5.53 nM)	0.0254 ng/mL (≈ 0.0675 nM)	–
CCCCCCCCCC1N=C(N)N=C(N)N1OCCCOc1cc(Cl)c(Cl)cc1Cl (centres undefined)	–	–	–	> 640 ng/mL	> 0.5 ng/mL	–
CC1(C)N=C(N)N=C(N)N1OCCCOc1cc(Cl)c(Cl)cc1Cl	–	–	–	1.43 ng/mL (≈ 3.62 nM)	0.047 ng/mL (≈ 0.119 nM)	–
CC1(C)N=C(N)N=C(N)N1OCCCOc1ccc(Cl)cc1	–	–	–	0.63 ng/mL (≈ 1.93 nM)	–	–
CC1(C)NC(N)=NC(=N)N1OCCCOc1ccc(Cl)cc1Cl	–	–	–	1.67 ng/mL (≈ 4.64 nM)	0.0379 ng/mL (≈ 0.105 nM)	–
N=C1N=C(N)NC2(CCCCC2)N1OCCCOc1cc(Cl)c(Cl)cc1Cl	–	–	–	66.7 ng/mL (≈ 153 nM)	0.113 ng/mL (≈ 0.26 nM)	–
CC(C)NC(=N)NC(=N)NOCCCOc1ccc(Cl)c(Cl)c1	16 mg/kg	< 16 mg/kg	33 mg/kg	–	–	–
CCN(CC)CCCC(C)Nc1ccnc2cc(Cl)ccc12 (centres undefined) [CHLOROQUINE]	–	–	–	–	–	Complete survival dose (Mus musculus [6]): 256 mg/kg; ED90 (Mus musculus [7]): 3 mg/kg
CC1(C)N=C(N)N=C(N)N1c1ccc(Cl)cc1 [CYCLOGUANIL]	–	–	–	152 ng/mL (≈ 604 nM)	> 0.5 ng/mL	–
CCc1nc(N)nc(N)c1-c1ccc(Cl)cc1 [PYRIMETHAMINE]	–	–	–	1740 ng/mL (≈ 7020 nM)	–	Complete survival dose (Mus musculus [6]): 400 mg/kg; ED90 (Mus musculus [7]): 1.2 mg/kg
